ChEMBL document CHEMBL1136453, “New classes of antibacterial oxazolidinones with C-5, methylene O-linked heterocyclic side chains” (2003)
≈ marks a conversion by molar mass, not a printed value.

Columns and labels:
Enterococcus faecalis = assay: In vitro minimum inhibitory concentration against Enterococcus faecalis; assay type: functional
Method in brief: (§1)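 Agar dilution per NCCLS protocol with doubling dilutions from 128 to 0.008 mg/L, incubated at 37 °C. Strains came from an in-house culture collection. MIC reported in mg/L.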

Staphylococcus aureus [1] = assay: In vitro minimum inhibitory concentration against coagulase negative Staphylococcus aureus methicillin resistant (CNSMR); assay type: functional
Staphylococcus aureus [2] = assay: In vitro minimum inhibitory concentration against Staphylococcus aureus MRQR; assay type: functional
Staphylococcus aureus [3] = assay: In vitro minimum inhibitory concentration against Staphylococcus aureus Oxford; assay type: functional; details: Staphylococcus aureus; read-out: MIC
Streptococcus pyogenes = assay: In vitro minimum inhibitory concentration against Streptococcus pyogenes penicillin sensitive; assay type: functional; method in brief: as §1
[4] = In vivo antibacterial activity against Staphylococcus aureus after intravenous administration (5 mg/kg) in mice using (MTT) mouse thigh test
Staphylococcus aureus [5] = assay: In vivo antibacterial activity against Staphylococcus aureus after intravenous administration (10 mg/kg) in mice using (MTT) mouse thigh test
Mus musculus [6] = assay: In vivo antibacterial activity against Staphylococcus aureus after intravenous administration (5 mg/kg) in mice using (MTT) mouse thigh test
Mus musculus [7] = assay: In vivo antibacterial activity against Staphylococcus aureus after intravenous administration (10 mg/kg) in mice using (MTT) mouse thigh test

Compound	MIC (Enterococcus faecalis)	MIC (Staphylococcus aureus [1])	MIC (Staphylococcus aureus [2])	MIC (Staphylococcus aureus [3])	MIC (Streptococcus pyogenes)	Activity [4]	Activity (Staphylococcus aureus [5])	Activity (Mus musculus [6])	Activity (Mus musculus [7])
CC(O)C(=O)N1CC=C(c2c(F)cc(N3C[C@H](COc4ccon4)OC3=O)cc2F)CC1 (single isomer, unassigned)	1 µg/mL (≈ 2.23 µM)	0.5 µg/mL (≈ 1.11 µM)	0.5 µg/mL (≈ 1.11 µM)	0.5 µg/mL (≈ 1.11 µM)	1 µg/mL (≈ 2.23 µM)	0.49	1.02		
C[C@H](O)C(=O)N1CC=C(c2ccc(N3C[C@H](COc4cnsn4)OC3=O)cc2F)CC1	1 µg/mL (≈ 2.23 µM)	0.5 µg/mL (≈ 1.11 µM)	0.5 µg/mL (≈ 1.11 µM)	0.25 µg/mL (≈ 0.557 µM)	1 µg/mL (≈ 2.23 µM)	0.43	1.14		
O=C1O[C@@H](COc2ccncn2)CN1c1ccc(C2=CCOCC2)c(F)c1	4 µg/mL (≈ 10.8 µM)	2 µg/mL (≈ 5.39 µM)	2 µg/mL (≈ 5.39 µM)	1 µg/mL (≈ 2.69 µM)	4 µg/mL (≈ 10.8 µM)	0.23	0.34		
CC(=O)N1CC=C(c2ccc(N3C[C@H](COc4ccon4)OC3=O)cc2F)CC1	1 µg/mL (≈ 2.49 µM)	0.5 µg/mL (≈ 1.25 µM)	0.5 µg/mL (≈ 1.25 µM)	0.5 µg/mL (≈ 1.25 µM)	1 µg/mL (≈ 2.49 µM)	0.17	0.81		
O=CN1CC=C(c2c(F)cc(N3C[C@H](COc4ccon4)OC3=O)cc2F)CC1	1 µg/mL (≈ 2.47 µM)	0.5 µg/mL (≈ 1.23 µM)	0.5 µg/mL (≈ 1.23 µM)	0.25 µg/mL (≈ 0.617 µM)	0.5 µg/mL (≈ 1.23 µM)	-0.01	0.43		
CC(=O)NC[C@H]1CN(c2ccc(C3=CCOCC3)c(F)c2)C(=O)O1	0.13 µg/mL (≈ 0.389 µM)	0.13 µg/mL (≈ 0.389 µM)	0.25 µg/mL (≈ 0.748 µM)	0.13 µg/mL (≈ 0.389 µM)	0.13 µg/mL (≈ 0.389 µM)	0.6	1.34		
O=C([C@@H](O)CO)N1CC=C(c2ccc(N3C[C@H](COc4ccon4)OC3=O)cc2F)CC1	1 µg/mL (≈ 2.24 µM)	0.5 µg/mL (≈ 1.12 µM)	0.5 µg/mL (≈ 1.12 µM)	0.25 µg/mL (≈ 0.559 µM)	0.5 µg/mL (≈ 1.12 µM)	0.63	1.04		
O=C1O[C@@H](COc2ccon2)CN1c1ccc(C2=CCOCC2)c(F)c1	1 µg/mL (≈ 2.78 µM)	0.5 µg/mL (≈ 1.39 µM)	0.5 µg/mL (≈ 1.39 µM)	0.5 µg/mL (≈ 1.39 µM)	0.5 µg/mL (≈ 1.39 µM)	-0.07	0.06		
CC(=O)NC[C@H]1CN(c2ccc(N3CCOCC3)c(F)c2)C(=O)O1 [LINEZOLID]		0.5 µg/mL (≈ 1.48 µM)	1 µg/mL (≈ 2.96 µM)	0.5 µg/mL (≈ 1.48 µM)	1 µg/mL (≈ 2.96 µM)			0.05	1.4
Cc1no[n+]([O-])c1OC[C@H]1CN(c2ccc(C3=CCOCC3)c(F)c2)C(=O)O1	2 µg/mL (≈ 5.11 µM)	2 µg/mL (≈ 5.11 µM)	2 µg/mL (≈ 5.11 µM)	1 µg/mL (≈ 2.56 µM)	4 µg/mL (≈ 10.2 µM)	0.03	0.2		
O=C1O[C@@H](COc2cnsn2)CN1c1ccc(C2=CCOCC2)c(F)c1	0.5 µg/mL (≈ 1.32 µM)	0.25 µg/mL (≈ 0.662 µM)	0.25 µg/mL (≈ 0.662 µM)	0.25 µg/mL (≈ 0.662 µM)	0.25 µg/mL (≈ 0.662 µM)	0.11	0.45		
O=C(CO)N1CC=C(c2c(F)cc(N3C[C@H](COc4cnsn4)OC3=O)cc2F)CC1	0.5 µg/mL (≈ 1.11 µM)	0.25 µg/mL (≈ 0.553 µM)	0.25 µg/mL (≈ 0.553 µM)	0.13 µg/mL (≈ 0.287 µM)	0.25 µg/mL (≈ 0.553 µM)	1.05	1.72		
O=C([C@@H](O)CS(=O)(=O)CCO)N1CC=C(c2c(F)cc(N3C[C@H](COc4ccon4)OC3=O)cc2F)CC1	0.5 µg/mL (≈ 0.897 µM)	0.25 µg/mL (≈ 0.448 µM)	0.5 µg/mL (≈ 0.897 µM)	0.25 µg/mL (≈ 0.448 µM)	0.25 µg/mL (≈ 0.448 µM)	0.1	0.32		
O=C1O[C@@H](COc2ccon2)CN1c1cc(F)c(C2=CCN(Cc3nccs3)CC2)c(F)c1	2 µg/mL (≈ 4.22 µM)	1 µg/mL (≈ 2.11 µM)	1 µg/mL (≈ 2.11 µM)	0.5 µg/mL (≈ 1.05 µM)	1 µg/mL (≈ 2.11 µM)	0.07	0.28		
O=C1O[C@@H](COc2cnccn2)CN1c1ccc(C2=CCOCC2)c(F)c1	2 µg/mL (≈ 5.39 µM)	1 µg/mL (≈ 2.69 µM)	1 µg/mL (≈ 2.69 µM)	1 µg/mL (≈ 2.69 µM)	1 µg/mL (≈ 2.69 µM)	0.22	0.35		
O=C(CO)N1CC=C(c2ccc(N3C[C@H](COc4ccon4)OC3=O)cc2F)CC1	1 µg/mL (≈ 2.4 µM)	0.5 µg/mL (≈ 1.2 µM)	0.5 µg/mL (≈ 1.2 µM)	0.25 µg/mL (≈ 0.599 µM)	0.5 µg/mL (≈ 1.2 µM)	0.71	1.2		
O=C([C@@H](O)CO)N1CC=C(c2ccc(N3C[C@H](COc4cnsn4)OC3=O)cc2F)CC1	0.25 µg/mL (≈ 0.538 µM)	0.13 µg/mL (≈ 0.28 µM)	0.13 µg/mL (≈ 0.28 µM)	0.06 µg/mL (≈ 0.129 µM)	0.13 µg/mL (≈ 0.28 µM)	0.42	1.11		
CS(=O)(=O)C[C@@H](O)C(=O)N1CC=C(c2c(F)cc(N3C[C@H](COc4ccon4)OC3=O)cc2F)CC1	0.5 µg/mL (≈ 0.948 µM)	0.25 µg/mL (≈ 0.474 µM)	0.25 µg/mL (≈ 0.474 µM)	0.25 µg/mL (≈ 0.474 µM)	0.5 µg/mL (≈ 0.948 µM)	1.02	1.42		
O=C(C(CO)Cn1cncn1)N1CC=C(c2c(F)cc(N3C[C@H](COc4ccon4)OC3=O)cc2F)CC1 (stereo partly specified)	2 µg/mL (≈ 3.77 µM)	1 µg/mL (≈ 1.89 µM)	1 µg/mL (≈ 1.89 µM)	0.5 µg/mL (≈ 0.943 µM)	1 µg/mL (≈ 1.89 µM)	0.25	0.5		
O=C([C@@H](O)CO)N1CC=C(c2c(F)cc(N3C[C@H](CO)OC3=O)cc2F)CC1	1 µg/mL (≈ 2.51 µM)	0.25 µg/mL (≈ 0.628 µM)	0.5 µg/mL (≈ 1.26 µM)	0.25 µg/mL (≈ 0.628 µM)	0.5 µg/mL (≈ 1.26 µM)	0.59	1.01		
O=C(C(CO)CO)N1CC=C(c2c(F)cc(N3C[C@H](COc4ccon4)OC3=O)cc2F)CC1	1 µg/mL (≈ 2.09 µM)	0.5 µg/mL (≈ 1.04 µM)	0.5 µg/mL (≈ 1.04 µM)	0.5 µg/mL (≈ 1.04 µM)	0.5 µg/mL (≈ 1.04 µM)	0.37	0.41		
O=C1O[C@@H](COc2ccon2)CN1c1ccc(C2=CCN(C(=S)CO)CC2)c(F)c1	0.5 µg/mL (≈ 1.15 µM)	0.25 µg/mL (≈ 0.577 µM)	0.5 µg/mL (≈ 1.15 µM)	0.25 µg/mL (≈ 0.577 µM)	0.25 µg/mL (≈ 0.577 µM)	-0.01	0.07		
O=C1O[C@@H](COc2ccccn2)CN1c1ccc(C2=CCOCC2)c(F)c1	2 µg/mL (≈ 5.4 µM)	1 µg/mL (≈ 2.7 µM)	1 µg/mL (≈ 2.7 µM)	0.5 µg/mL (≈ 1.35 µM)	2 µg/mL (≈ 5.4 µM)	0	0.15		
C[C@H](O)C(=O)N1CC=C(c2c(F)cc(N3C[C@H](COc4ccon4)OC3=O)cc2F)CC1	1 µg/mL (≈ 2.23 µM)	0.5 µg/mL (≈ 1.11 µM)	0.5 µg/mL (≈ 1.11 µM)	0.5 µg/mL (≈ 1.11 µM)	1 µg/mL (≈ 2.23 µM)	0.64	1.16		
O=C(OC[C@@H](O)CO)N1CC=C(c2ccc(N3C[C@H](COc4ccon4)OC3=O)cc2F)CC1	1 µg/mL (≈ 2.09 µM)	0.5 µg/mL (≈ 1.05 µM)	0.5 µg/mL (≈ 1.05 µM)	0.25 µg/mL (≈ 0.524 µM)	0.5 µg/mL (≈ 1.05 µM)	0.27	0.48		
O=C(CO)N1CC=C(c2ccc(N3C[C@H](COc4cnsn4)OC3=O)cc2F)CC1	0.25 µg/mL (≈ 0.575 µM)	0.25 µg/mL (≈ 0.575 µM)	0.25 µg/mL (≈ 0.575 µM)	0.13 µg/mL (≈ 0.299 µM)	0.25 µg/mL (≈ 0.575 µM)	0.78	1.21		
Cc1cc(OC[C@H]2CN(c3ccc(C4=CCOCC4)c(F)c3)C(=O)O2)no1	4 µg/mL (≈ 10.7 µM)	2 µg/mL (≈ 5.34 µM)	2 µg/mL (≈ 5.34 µM)	1 µg/mL (≈ 2.67 µM)	4 µg/mL (≈ 10.7 µM)		-0.45		
O=C([C@@H](O)CO)N1CC=C(c2c(F)cc(N3C[C@H](COc4ccon4)OC3=O)cc2F)CC1 [POSIZOLID]	0.5 µg/mL (≈ 1.07 µM)	0.5 µg/mL (≈ 1.07 µM)	0.5 µg/mL (≈ 1.07 µM)	0.25 µg/mL (≈ 0.537 µM)	0.25 µg/mL (≈ 0.537 µM)	0.7	0.98		
O=C1O[C@@H](COc2ccsn2)CN1c1ccc(C2=CCOCC2)c(F)c1	0.5 µg/mL (≈ 1.33 µM)	0.25 µg/mL (≈ 0.664 µM)	0.25 µg/mL (≈ 0.664 µM)	0.25 µg/mL (≈ 0.664 µM)	0.5 µg/mL (≈ 1.33 µM)	0.01	0.21		
